Laboratory results reported in ChEMBL document CHEMBL3997768, “The synthesis and antistaphylococcal activity of dehydroabietic acid derivatives: modifications at C12 and C7” (2017).
Converted amounts (≈) assume the structure as drawn. The source made the active and inactive calls. How the calls were made is not given here.

What was measured:
Type in all cases: functional
[1] = test system: Staphylococcus aureus; assay: Antibacterial activity against linezolid-resistant Staphylococcus aureus NRS-271 containing phage type E-MRSA after 18 hrs by two fold serial dilution method; settings: NRS-271, 18 h
In short: (§1)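 Strains grown overnight at 37 °C in TSB without antibiotic. Cultures were diluted 1000-fold, grown at 37 °C for 2–3 h to A600 0.6, then diluted 1:400 in fresh TSB. Equal volumes of bacteria and two-fold serial DMSO dilutions (final 0.39–50) were mixed. A600 was read after 18 h. MIC was the lowest concentration inhibiting growth. Run in triplicate, with vancomycin and tetracycline controls.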

[2] = test system: Staphylococcus aureus; assay: Antibacterial activity against oxacillin/tetracycline-resistant Staphylococcus aureus NRS-100 after 18 hrs by two fold serial dilution method; settings: NRS-100, 18 h; in short: as §1
[3] = test system: Escherichia coli; assay: Antibacterial activity against Escherichia coli AB1157 at 50 ug/ml after 18 hrs by two fold serial dilution method
In short: (§2)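 Strains were grown overnight at 37 °C in TSB without antibiotic, diluted 1000-fold, and grown 2–3 h to A600 0.6. They were then diluted 1:400 in fresh TSB. Compounds in DMSO were two-fold serially diluted to a final 0.39–50 and mixed with an equal volume of bacteria. A600 was read after 18 h. MIC is the lowest concentration inhibiting growth. Triplicate; vancomycin and tetracycline were positive controls.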

[4] = test system: Staphylococcus aureus; assay: Antibacterial activity against erythromycin-resistant Staphylococcus aureus NRS-70 after 18 hrs by two fold serial dilution method; settings: NRS-70, 18 h; in short: as §1
[5] = test system: Staphylococcus aureus; assay: Antibacterial activity against aminoglycosides/tetracycline-resistant Staphylococcus aureus NRS-1 after 18 hrs by two fold serial dilution method; settings: NRS-1, 18 h; in short: as §1
[6] = test system: Staphylococcus aureus; assay: Antibacterial activity against gentamicin-resistant Staphylococcus aureus NRS-108 after 18 hrs by two fold serial dilution method; settings: NRS-108, 18 h; in short: as §1
[7] = test system: Staphylococcus aureus; assay: Antibacterial activity against Staphylococcus aureus Newman after 18 hrs by two fold serial dilution method; in short: as §2

Row | SMILES | MIC [1] | MIC [2] | Activity [3] | MIC [4] | MIC [5] | MIC [6] | MIC [7]
1 | CC(C)c1cc2c(cc1Br)[C@@]1(C)CCC[C@@](C)(C(=O)O)[C@@H]1C/C2=N\OCCCNC(=O)c1ccc(Cl)s1 | 2.56 to 4.1 µM (≈ 1.56 to 2.5 µg/mL) | 5.13 µM (≈ 3.13 µg/mL) | inactive | 2.56 to 4.1 µM (≈ 1.56 to 2.5 µg/mL) | 10.2 to 20.5 µM (≈ 6.25 to 12.5 µg/mL) | 2.56 to 4.1 µM (≈ 1.56 to 2.5 µg/mL) | 2.05 to 4.1 µM (≈ 1.25 to 2.5 µg/mL)
2 | CC(C)c1cc2c(cc1Br)[C@@]1(C)CCC[C@@](C)(C(=O)O)[C@@H]1C/C2=N\OCCNC(=O)c1ccc(Cl)s1 | 1.56 to 2.5 µM (≈ 0.93 to 1.49 µg/mL) | 4.19 µM (≈ 2.5 µg/mL) | inactive | 2.62 to 4.19 µM (≈ 1.56 to 2.5 µg/mL) | 5.25 to 10.5 µM (≈ 3.13 to 6.25 µg/mL) | 2.62 to 4.19 µM (≈ 1.56 to 2.5 µg/mL) | 4.19 µM (≈ 2.5 µg/mL)
3 | CC(C)c1cc2c(cc1Br)[C@@]1(C)CCC[C@@](C)(C(=O)O)[C@@H]1C/C2=N\OCCCNC(=O)c1cc2ccccc2s1 | > 40 µM | > 40 µM | inactive | > 40 µM | > 40 µM | > 40 µM | 4 µM (≈ 2.5 µg/mL)
4 | CC(C)c1cc2c(cc1Br)[C@@]1(C)CCC[C@@](C)(C(=O)O)[C@@H]1C/C2=N\OCCNC(=O)c1cccc(C(F)(F)F)c1 | 2.5 to 4.01 µM (≈ 1.56 to 2.5 µg/mL) | 5.02 µM (≈ 3.13 µg/mL) | inactive | 2.5 to 4.01 µM (≈ 1.56 to 2.5 µg/mL) | 5.02 µM (≈ 3.13 µg/mL) | 2.5 to 4.01 µM (≈ 1.56 to 2.5 µg/mL) | 4.01 µM (≈ 2.5 µg/mL)
5 | CC(C)c1cc2c(cc1Br)[C@@]1(C)CCC[C@@](C)(C(=O)O)[C@@H]1C/C2=N\OCCNC(=O)c1ccc(Br)s1 | 2.44 to 3.9 µM (≈ 1.56 to 2.5 µg/mL) | 4.89 µM (≈ 3.13 µg/mL) | inactive | 2.44 to 3.9 µM (≈ 1.56 to 2.5 µg/mL) | 4.89 to 9.76 µM (≈ 3.13 to 6.25 µg/mL) | 2.44 to 3.9 µM (≈ 1.56 to 2.5 µg/mL) | 3.9 µM (≈ 2.5 µg/mL)
6 | CC(C)c1cc2c(cc1Br)[C@@]1(C)CCC[C@@](C)(C(=O)O)[C@@H]1C/C2=N\OCCCNC(=O)c1cc(Br)cs1 | 2.38 to 3.82 µM (≈ 1.56 to 2.5 µg/mL) | 4.78 µM (≈ 3.13 µg/mL) | inactive | 1.91 to 2.38 µM (≈ 1.25 to 1.56 µg/mL) | 4.78 to 9.55 µM (≈ 3.13 to 6.25 µg/mL) | 2.38 to 3.82 µM (≈ 1.56 to 2.5 µg/mL) | 1.91 to 3.82 µM (≈ 1.25 to 2.5 µg/mL)
7 | CC(C)c1cc2c(cc1Br)[C@@]1(C)CCC[C@@](C)(C(=O)O)[C@@H]1C/C2=N\OCCCNC(=O)Cc1ccc(C(F)(F)F)cc1 | 4.8 to 9.59 µM (≈ 3.13 to 6.25 µg/mL) | 4.8 to 9.59 µM (≈ 3.13 to 6.25 µg/mL) | inactive | 2.39 to 3.84 µM (≈ 1.56 to 2.5 µg/mL) | > 19.2 µM | 2.39 to 3.84 µM (≈ 1.56 to 2.5 µg/mL) | 3.84 µM (≈ 2.5 µg/mL)
8 | CC(C)c1cc2c(cc1Br)[C@@]1(C)CCC[C@@](C)(C(=O)O)[C@@H]1C/C2=N\OCCCNC(=O)c1cccc(C(F)(F)F)c1 | 3.92 to 4.91 µM (≈ 2.5 to 3.13 µg/mL) | 4.91 µM (≈ 3.13 µg/mL) | inactive | 4.91 µM (≈ 3.13 µg/mL) | > 19.6 µM | 3.92 to 4.91 µM (≈ 2.5 to 3.13 µg/mL) | 1.96 to 3.92 µM (≈ 1.25 to 2.5 µg/mL)
9 | CC(C)c1cc2c(cc1Br)[C@@]1(C)CCC[C@@](C)(C(=O)O)[C@@H]1C/C2=N\OCCCNC(=O)c1ccc[nH]1 | 2.79 to 4.48 µM (≈ 1.56 to 2.5 µg/mL) | 2.79 to 4.48 µM (≈ 1.56 to 2.5 µg/mL) | inactive | 2.79 to 4.48 µM (≈ 1.56 to 2.5 µg/mL) | 5.6 µM (≈ 3.13 µg/mL) | 2.79 to 4.48 µM (≈ 1.56 to 2.5 µg/mL) | 4.48 µM (≈ 2.5 µg/mL)
10 | CC(C)c1cc2c(cc1Br)[C@@]1(C)CCC[C@@](C)(C(=O)O)[C@@H]1C/C2=N\OCCCNC(=O)c1ccc(Br)s1 | 2.38 to 3.82 µM (≈ 1.56 to 2.5 µg/mL) | 4.78 µM (≈ 3.13 µg/mL) | inactive | 2.38 to 3.82 µM (≈ 1.56 to 2.5 µg/mL) | > 19.1 µM | 2.38 to 3.82 µM (≈ 1.56 to 2.5 µg/mL) | 1.91 to 3.82 µM (≈ 1.25 to 2.5 µg/mL)
